Key:
Assay type in all cases: functional
CAKI-1 = assay: Growth inhibition of human Caki1 cells after 48 hrs by sulforhodamine B assay; settings: CAKI-1, 48 h
How it was run: (§1)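 From log concentration versus % growth curves, GI50 (50% decrease in net growth), TGI (total growth inhibition) and LC50 (net 50% loss of initial cells) are derived for each line.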

SK-MEL-2 = assay: Growth inhibition of human SK-MEL-2 cells after 48 hrs by sulforhodamine B assay; settings: SK-MEL-2, 48 h
How it was run: (§2)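 GI50, TGI and LC50 were derived from log concentration versus % growth inhibition curves for each cell line. GI50 is the concentration giving a 50% decrease in net cell growth. Insensitive lines are reported as greater than the highest concentration.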

786-0 = assay: Growth inhibition of human 786-0 cells after 48 hrs by sulforhodamine B assay; settings: 786-0, 48 h; how it was run: as §1
MCF7 = assay: Growth inhibition of human MCF7 cells after 48 hrs by sulforhodamine B assay; settings: MCF7, 48 h; how it was run: as §2
M14 = assay: Growth inhibition of human M14 cells after 48 hrs by sulforhodamine B assay; settings: M14, 48 h; how it was run: as §1
HCT-15 [1] = assay: Growth inhibition of human HCT15 cells after 48 hrs by sulforhodamine B assay; settings: HCT-15, 48 h; how it was run: as §1
SK-OV-3 = assay: Growth inhibition of human SKOV3 cells after 48 hrs by sulforhodamine B assay; settings: SK-OV-3, 48 h
How it was run: (§3)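 NCI 60-cell panel five-dose assay. GI50, TGI and LC50 are derived from log concentration versus % growth inhibition curves. Cell lines insensitive at the top concentration are given a ">" prefix.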

Malme-3M [2] = assay: Growth inhibition of human MALME-3M cells after 48 hrs by sulforhodamine B assay; how it was run: as §2
OVCAR-4 = assay: Cytotoxicity against human OVCAR4 cells after 48 hrs by sulforhodamine B assay; settings: OVCAR-4, 48 h, read-out: LC50 (the source's name)
How it was run: (§4)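 NCI 60 human tumour cell line panel run to the NCI protocol. GI50, TGI and LC50 come from log concentration vs % growth inhibition curves for each cell line. Lines insensitive at the top concentration are reported with ">".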

A549 = assay: Cytotoxicity against human A549 cells after 48 hrs by sulforhodamine B assay; settings: A549, 48 h, read-out: LC50 (the source's name); how it was run: as §4
SF-268 = assay: Growth inhibition of human SF268 cells after 48 hrs by sulforhodamine B assay; settings: SF-268, 48 h; how it was run: as §2
NCI-H226 [3] = assay: Cytotoxicity against human NCI-H226 cells after 48 hrs by sulforhodamine B assay; settings: NCI-H226, 48 h, read-out: LC50 (the source's name); how it was run: as §4
EKVX = assay: Cytotoxicity against human EKVX cells after 48 hrs by sulforhodamine B assay; settings: read-out: LC50 (the source's name); how it was run: as §4
NCI-H226 [4] = assay: Growth inhibition of human NCI-H226 cells after 48 hrs by sulforhodamine B assay; settings: NCI-H226, 48 h; how it was run: as §2
NCI-H522 = assay: Cytotoxicity against human NCI-H522 cells after 48 hrs by sulforhodamine B assay; settings: NCI-H522, 48 h, read-out: LC50 (the source's name); how it was run: as §4
ACHN = assay: Growth inhibition of human ACHN cells after 48 hrs by sulforhodamine B assay; how it was run: as §1
COLO 205 = assay: Cytotoxicity against human COLO205 cells after 48 hrs by sulforhodamine B assay; settings: COLO 205, 48 h, read-out: LC50 (the source's name); how it was run: as §4
NCI/ADR-RES [5] = assay: Cytotoxicity against human NCI/ADR-RES cells after 48 hrs by sulforhodamine B assay; settings: read-out: LC50 (the source's name); how it was run: as §4
SN12C = assay: Growth inhibition of human SN12C cells after 48 hrs by sulforhodamine B assay; how it was run: as §3
HCT-15 [6] = assay: Cytotoxicity against human HCT15 cells after 48 hrs by sulforhodamine B assay; settings: HCT-15, 48 h, read-out: LC50 (the source's name); how it was run: as §4
SF-539 = assay: Growth inhibition of human SF539 cells after 48 hrs by sulforhodamine B assay; settings: SF-539, 48 h; how it was run: as §2
SR = assay: Cytotoxicity against human SR cells after 48 hrs by sulforhodamine B assay; settings: read-out: LC50 (the source's name)
UACC-257 [7] = assay: Cytotoxicity against human UACC257 cells after 48 hrs by sulforhodamine B assay; settings: UACC-257, 48 h, read-out: LC50 (the source's name)
RPMI-8226 [8] = assay: Cytotoxicity against human RPMI8226 cells after 48 hrs by sulforhodamine B assay; settings: RPMI-8226, 48 h, read-out: LC50 (the source's name); how it was run: as §4
[9] = Growth inhibition of human Hs 578T cells after 48 hrs by sulforhodamine B assay; how it was run: as §1
Malme-3M [10] = assay: Cytotoxicity against human MALME-3M cells after 48 hrs by sulforhodamine B assay; settings: read-out: LC50 (the source's name); how it was run: as §4
UO-31 = assay: Cytotoxicity against human UO31 cells after 48 hrs by sulforhodamine B assay; settings: UO-31, 48 h, read-out: LC50 (the source's name)
RPMI-8226 [11] = assay: Growth inhibition of human RPMI8226 cells after 48 hrs by sulforhodamine B assay; settings: RPMI-8226, 48 h; how it was run: as §2
MDA-MB-435 = assay: Growth inhibition of human MDA-MB-435 cells after 48 hrs by sulforhodamine B assay; settings: MDA-MB-435, 48 h; how it was run: as §2
NCI-H460 = assay: Growth inhibition of human NCI-H460 cells after 48 hrs by sulforhodamine B assay; settings: NCI-H460, 48 h; how it was run: as §2
OVCAR-5 = assay: Cytotoxicity against human OVCAR5 cells after 48 hrs by sulforhodamine B assay; settings: OVCAR-5, 48 h, read-out: LC50 (the source's name); how it was run: as §4
SNB-19 = assay: Cytotoxicity against human SNB19 cells after 48 hrs by sulforhodamine B assay; settings: SNB-19, 48 h, read-out: LC50 (the source's name); how it was run: as §4
HCC 2998 [12] = assay: Growth inhibition of human HCC2998 cells after 48 hrs by sulforhodamine B assay; settings: HCC 2998, 48 h; how it was run: as §1
HCC 2998 [13] = assay: Cytotoxicity against human HCC2998 cells after 48 hrs by sulforhodamine B assay; settings: HCC 2998, 48 h, read-out: LC50 (the source's name); how it was run: as §4
NCI/ADR-RES [14] = assay: Growth inhibition of human NCI/ADR-RES cells after 48 hrs by sulforhodamine B assay; how it was run: as §2
UACC-257 [15] = assay: Growth inhibition of human UACC257 cells after 48 hrs by sulforhodamine B assay; settings: UACC-257, 48 h; how it was run: as §3
SK-MEL-5 = assay: Growth inhibition of human SK-MEL-5 cells after 48 hrs by sulforhodamine B assay; settings: SK-MEL-5, 48 h; how it was run: as §2

Q: Which GI50 (CAKI-1) does the source give for `CC(C)CCC[C@@H](C)[C@H]1CC[C@H]2C3=CC[C@@H]4C(=O)C=CC(=O)[C@@H]4[C@@H]3CC[C@]12C` here?
A: 279 nM

Q: What about the TGI (CAKI-1) of the same compound?
A: 633 nM

Q: What about the GI50 (SK-MEL-2) of the same compound?
A: 3370 nM

Q: What about the TGI (SK-MEL-2) of the same compound?
A: > 100000 nM

Q: What about the GI50 (786-0) of the same compound?
A: 311 nM

Q: What about the TGI (786-0) of the same compound?
A: 1500 nM

Q: And the GI50 (MCF7)?
A: 112 nM

Q: And the TGI (MCF7)?
A: 757 nM

Q: And the GI50 (M14)?
A: 299 nM

Q: And the GI50 (HCT-15 [1])?
A: 212 nM

Q: And the GI50 (SK-OV-3)?
A: 688 nM

Q: And the GI50 (Malme-3M [2])?
A: 399 nM

Q: What about the TGI (Malme-3M [2]) of the same compound?
A: 2000 nM

Q: And the CC50 (OVCAR-4)?
A: > 2650 nM

Q: And the CC50 (A549)?
A: > 100000 nM

Q: And the GI50 (SF-268)?
A: 566 nM

Q: And the TGI (SF-268)?
A: > 100000 nM

Q: And the CC50 (NCI-H226 [3])?
A: > 100000 nM

Q: And the CC50 (EKVX)?
A: > 100000 nM

Q: And the GI50 (NCI-H226 [4])?
A: 480 nM

Q: And the CC50 (NCI-H522)?
A: > 100000 nM

Q: And the GI50 (ACHN)?
A: 162 nM

Q: What about the TGI (ACHN) of the same compound?
A: 1350 nM

Q: What about the CC50 (COLO 205) of the same compound?
A: > 536 nM

Q: What about the CC50 (NCI/ADR-RES [5]) of the same compound?
A: > 100000 nM

Q: And the GI50 (SN12C)?
A: 269 nM

Q: What about the TGI (SN12C) of the same compound?
A: > 100000 nM

Q: What about the CC50 (HCT-15 [6]) of the same compound?
A: > 100000 nM

Q: And the GI50 (SF-539)?
A: 478 nM

Q: What about the CC50 (SR) of the same compound?
A: > 100000 nM

Q: And the CC50 (UACC-257 [7])?
A: > 100000 nM

Q: And the CC50 (RPMI-8226 [8])?
A: > 100000 nM

Q: What about the GI50 [9] of the same compound?
A: 817 nM

Q: And the TGI [9]?
A: > 100000 nM

Q: And the CC50 (Malme-3M [10])?
A: > 100000 nM

Q: What about the CC50 (UO-31) of the same compound?
A: > 1750 nM

Q: And the GI50 (RPMI-8226 [11])?
A: 107 nM

Q: What about the TGI (RPMI-8226 [11]) of the same compound?
A: 2230 nM

Q: And the GI50 (MDA-MB-435)?
A: 229 nM

Q: What about the TGI (MDA-MB-435) of the same compound?
A: 997 nM

Q: And the GI50 (NCI-H460)?
A: 333 nM

Q: And the TGI (NCI-H460)?
A: 5590 nM

Q: What about the CC50 (OVCAR-5) of the same compound?
A: > 100000 nM

Q: What about the CC50 (SNB-19) of the same compound?
A: > 100000 nM

Q: What about the GI50 (HCC 2998 [12]) of the same compound?
A: 274 nM

Q: What about the TGI (HCC 2998 [12]) of the same compound?
A: 855 nM

Q: And the CC50 (HCC 2998 [13])?
A: > 100000 nM

Q: What about the GI50 (NCI/ADR-RES [14]) of the same compound?
A: 275 nM

Q: And the GI50 (UACC-257 [15])?
A: 230 nM

Q: And the TGI (UACC-257 [15])?
A: 610 nM

Q: And the GI50 (SK-MEL-5)?
A: 309 nM

Q: And the TGI (SK-MEL-5)?
A: 1000 nM

— ChEMBL document CHEMBL1806372, “Cytotoxic ring A-modified steroid analogues derived from Grundmann's ketone” (Eur J Med Chem, 2011)
